Experimental data as given in ChEMBL document CHEMBL1144684, “Evaluation of a series of naphthamides as potent, orally active vascular endothelial growth factor receptor-2 tyrosine kinase inhibitors” (J Med Chem, 2008).
pIC50: −log10 of the molar value. The source made the active and inactive calls. No cut-off for these calls is given here.

Tests used:
[1] = Half life in mouse at 10 mg/kg, po; assay type: ADME, organism-based; set-up: dose 10 mg/kg, route oral; details: in vivo
Outline: (§1)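 Compound given iv and po as single doses; vehicles: mouse iv PEG 400, po OraPlus; dog iv DMSO, po 1% Tween-80/2% HPMC/97% water; cynomolgus iv propylene glycol, po suspension.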

[2] = Clearance in mouse at 2 mg/kg, iv; assay type: ADME, organism-based; set-up: dose 2 mg/kg, route intravenous; details: in vivo; outline: as §1
[3] = Oral bioavailability in mouse at 10 mg/kg; assay type: ADME, organism-based; details: in vivo
Outline: (§2)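 Oral suspension dosing; vehicles: mouse 10 mg/kg in OraPlus, dog 0.5 mg/kg in 1% Tween-80/2% HPMC/97% water, cynomolgus monkey 2 mg/kg.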

[4] = Cmax in dog at 0.5 mg/kg, po; assay type: ADME, organism-based, Canis lupus familiaris; set-up: dose 0.5 mg/kg, route oral; details: in vivo; outline: as §1
[5] = Tmax in dog at 0.5 mg/kg, po; assay type: ADME, organism-based, Canis lupus familiaris; set-up: dose 0.5 mg/kg, route oral; details: in vivo; outline: as §2
[6] = AUC (0 to 24 hrs) in dog at 0.5 mg/kg, po; assay type: ADME, organism-based, Canis lupus familiaris; set-up: time < 24 hr, dose 0.5 mg/kg, route oral; details: plasma; outline: as §1
[7] = Clearance in dog at 0.5 mg/kg, iv; assay type: ADME, organism-based, Canis lupus familiaris; set-up: dose 0.5 mg/kg, route intravenous; details: in vivo; outline: as §1
[8] = Volume of distribution at steady state in dog at 0.5 mg/kg, iv; assay type: ADME, organism-based, Canis lupus familiaris; set-up: dose 0.5 mg/kg, route intravenous; details: in vivo, read-out: Vdss
Outline: (§3)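 Intravenous dosing of male/unspecified animals per species; vehicles: mouse 2 mg/kg in Peg 400, dog 0.5 mg/kg in DMSO, cynomolgus monkey 0.5 mg/kg in propylene glycol. Parameters from plasma concentration–time data by noncompartmental analysis.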

[9] = Cmax in cynomolgus monkey at 2 mg/kg, po; assay type: ADME, organism-based, Macaca fascicularis; set-up: dose 2 mg/kg, route oral; details: in vivo; outline: as §1
[10] = Tmax in cynomolgus monkey at 2 mg/kg, po; assay type: ADME, organism-based, Macaca fascicularis; set-up: dose 2 mg/kg, route oral; details: in vivo; outline: as §2
[11] = Volume of distribution at steady state in cynomolgus monkey at 0.5 mg/kg, iv; assay type: ADME, organism-based, Macaca fascicularis; set-up: dose 0.5 mg/kg, route intravenous; details: in vivo, read-out: Vdss; outline: as §3
[12] = Oral bioavailability in cynomolgus monkey at 2 mg/kg; assay type: ADME, organism-based, Macaca fascicularis; details: in vivo; outline: as §2
[13] = system: HT-29; test: Antitumor activity in human HT29 cell xenografted CD1 nu/nu mouse assessed as inhibition of tumor growth at 10 mg/kg, po qd for 14 days; assay type: functional; details: HT-29, 336 h, read-out: TGI
Outline: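 Female CD-1 nu/nu mice, 4–8 weeks, implanted sc in hind flank with 1 × 10^7 HT29 (DMEM high glucose, 5% FBS) or Calu-6 (RPMI 1640, 10% FBS) cells; treatment began at 13–14 days (~300 mm3). Methanesulfonate salt given po qd in OraPlus for 14 days; caliper volumes twice weekly; n = 10/group; RMANOVA with Scheffé test.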

[14] = system: HUVEC; test: Selectivity of IC50 for VEGF-induced proliferation over IC50 for bFGF-induced proliferation of HUVEC; assay type: functional, Homo sapiens
Outline: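 HUVECs were seeded at 3000 cells/well in DMEM/10% FBS with pen/strep and cultured for 22 h. They were preincubated 2 h with serially diluted compound, then stimulated with 50 ng/mL VEGF or 20 ng/mL bFGF for 72 h at 37 °C, 5% CO2. Cells were washed, frozen at -70 °C and stained with CyQuant. IC50s came from a four-parameter logistic fit, averaged over ≥2 experiments; the VEGF IC50 was compared against the bFGF IC50.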

[15] = Intrinsic clearance in rat liver microsomes at 1 uM; assay type: ADME, Microsome; details: read-out: Stability
Outline: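 Human or rat liver microsomes (0.25 mg protein/mL) with 1 mM NADPH, 2 mM MgCl2 in 50 mM potassium phosphate pH 7.4 at 37 °C; compound 1 µM final. Sampled 0–40 min into acetonitrile, LC-MS/MS; ln % remaining vs time slope gives T1/2; CLint = (0.693/T1/2)/0.25 mg/mL.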

[16] = Clearance in Sprague-Dawley rat at 0.5 mg/kg, iv; assay type: ADME, organism-based; set-up: dose 0.5 mg/kg, route intravenous; details: in vivo
Outline: (§4)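 Male Sprague–Dawley rats dosed iv via femoral vein as DMSO solution (1 or 0.5 mg/kg) or po by gavage as OraPlus suspension (pH 2.0–2.2 with methanesulfonic acid; 10 or 2 mg/kg). Serial jugular blood over 12–24 h; plasma acetonitrile precipitation, LC-MS/MS (MRM) with internal standard; noncompartmental parameters.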

[17] = system: Liver microsomes; test: Metabolic stability assessed as covalent binding in absence of NADPH in rat liver microsomes at 10 uM after 1 hr; assay type: ADME, Microsome
Outline: (§5)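 14C-labelled compound at 10 µM with human or rat liver microsomes (1 mg/mL) in 0.1 M potassium phosphate pH 7.4, with or without 1 mM NADPH and 1 mM glutathione, 60 min; quenched with ice-cold acetonitrile. Pellet washed with 80% methanol and ethanol/ether, solubilized, protein by BCA, radioactivity by scintillation counting.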

[18] = system: Liver microsomes; test: Metabolic stability assessed as covalent binding in presence of NADPH and GSH in rat liver microsomes at 10 uM after 1 hr; assay type: ADME, Microsome; outline: as §5
[19] = Volume of distribution at steady state in Sprague-Dawley rat at 0.5 mg/kg, iv; assay type: ADME, organism-based; set-up: dose 0.5 mg/kg, route intravenous; details: in vivo, read-out: Vdss
Outline: (§6)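 Male Sprague–Dawley rats dosed iv at 0.5 mg/kg as DMSO solution or po at 2 mg/kg as suspension in 100% OraPlus. Serial jugular blood, plasma LC-MS/MS quantitation, noncompartmental analysis.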

[20] = AUC (0 to infinity) in Sprague-Dawley rat at 2 mg/kg, po; assay type: ADME, organism-based; set-up: time infinity, dose 2 mg/kg, route oral; details: plasma; outline: as §4
[21] = Oral bioavailability in Sprague-Dawley rat at 2 mg/kg; assay type: ADME, organism-based; details: in vivo; outline: as §6
[22] = target: Vascular endothelial growth factor receptor 1 (Homo sapiens, UniProt P17948); test: Inhibition of human VEGFR1
[23] = target: Tyrosine-protein kinase Lyn (Homo sapiens, UniProt P07948); test: Inhibition of Lyn
[24] = system: Rattus norvegicus; test: Inhibition of VEGF-induced angiogenesis in VEGF-soaked disk implanted in Sprague-Dawley rat cornea assessed as number of blood vessels intersecting the midpoint between disk and limbus after 7 days; assay type: functional; details: 168 h
[25] = AUC in VEGF-soaked disk implanted in Sprague-Dawley rat; assay type: ADME, organism-based; details: plasma
[26] = Cmax in VEGF-soaked disk implanted in Sprague-Dawley rat; assay type: ADME, organism-based; details: in vivo
[27] = system: Liver microsomes; test: Metabolic stability assessed as covalent binding in presence of NADPH in human liver microsomes at 10 uM after 1 hr; assay type: ADME, Microsome; outline: as §5
[28] = system: Liver microsomes; test: Metabolic stability assessed as covalent binding in presence of NADPH and GSH in human liver microsomes at 10 uM after 1 hr; assay type: ADME, Microsome; outline: as §5
[29] = target: Angiopoietin-1 receptor (Homo sapiens, UniProt Q02763); test: Inhibition of Tie2
[30] = target: Hepatocyte growth factor receptor (Homo sapiens, UniProt P08581); test: Inhibition of c-Met
[31] = target: Aurora kinase B (Homo sapiens, UniProt Q96GD4); test: Inhibition of Aurora B
[32] = system: HUVEC; test: Inhibition of bFGF-induced proliferation of HUVEC; assay type: functional, cell-based; details: Homo sapiens
Outline: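 HUVEC seeded at 3000/well in DMEM with 10% FBS, 22 h; 2 h preincubation with serial compound dilutions, then 50 ng/mL VEGF or 20 ng/mL bFGF for 72 h at 37 °C. Freeze–thaw, CyQuant DNA dye read-out; IC50 by four-parameter logistic fit, averaged over ≥2 experiments.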

[33] = system: Calu-6 (Homo sapiens); test: Antitumor activity in human Calu6 cell xenografted CD1 nu/nu mouse assessed as inhibition of tumor growth at 60 mg/kg, po qd for 14 days; details: Calu-6, po, 336 h, read-out: TGI

Aurora kinase B, sequence (Q96GD4 whole entry): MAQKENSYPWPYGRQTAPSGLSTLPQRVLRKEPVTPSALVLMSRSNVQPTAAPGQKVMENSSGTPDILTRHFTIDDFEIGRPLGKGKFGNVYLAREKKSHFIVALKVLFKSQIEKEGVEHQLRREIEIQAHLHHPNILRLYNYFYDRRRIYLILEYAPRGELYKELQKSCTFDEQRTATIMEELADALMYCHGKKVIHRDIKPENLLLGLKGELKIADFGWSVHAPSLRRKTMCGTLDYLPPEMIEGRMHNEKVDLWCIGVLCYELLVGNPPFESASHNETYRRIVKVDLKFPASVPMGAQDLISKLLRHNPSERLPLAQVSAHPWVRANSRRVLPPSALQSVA
Vascular endothelial growth factor receptor 1, sequence (P17948 whole entry): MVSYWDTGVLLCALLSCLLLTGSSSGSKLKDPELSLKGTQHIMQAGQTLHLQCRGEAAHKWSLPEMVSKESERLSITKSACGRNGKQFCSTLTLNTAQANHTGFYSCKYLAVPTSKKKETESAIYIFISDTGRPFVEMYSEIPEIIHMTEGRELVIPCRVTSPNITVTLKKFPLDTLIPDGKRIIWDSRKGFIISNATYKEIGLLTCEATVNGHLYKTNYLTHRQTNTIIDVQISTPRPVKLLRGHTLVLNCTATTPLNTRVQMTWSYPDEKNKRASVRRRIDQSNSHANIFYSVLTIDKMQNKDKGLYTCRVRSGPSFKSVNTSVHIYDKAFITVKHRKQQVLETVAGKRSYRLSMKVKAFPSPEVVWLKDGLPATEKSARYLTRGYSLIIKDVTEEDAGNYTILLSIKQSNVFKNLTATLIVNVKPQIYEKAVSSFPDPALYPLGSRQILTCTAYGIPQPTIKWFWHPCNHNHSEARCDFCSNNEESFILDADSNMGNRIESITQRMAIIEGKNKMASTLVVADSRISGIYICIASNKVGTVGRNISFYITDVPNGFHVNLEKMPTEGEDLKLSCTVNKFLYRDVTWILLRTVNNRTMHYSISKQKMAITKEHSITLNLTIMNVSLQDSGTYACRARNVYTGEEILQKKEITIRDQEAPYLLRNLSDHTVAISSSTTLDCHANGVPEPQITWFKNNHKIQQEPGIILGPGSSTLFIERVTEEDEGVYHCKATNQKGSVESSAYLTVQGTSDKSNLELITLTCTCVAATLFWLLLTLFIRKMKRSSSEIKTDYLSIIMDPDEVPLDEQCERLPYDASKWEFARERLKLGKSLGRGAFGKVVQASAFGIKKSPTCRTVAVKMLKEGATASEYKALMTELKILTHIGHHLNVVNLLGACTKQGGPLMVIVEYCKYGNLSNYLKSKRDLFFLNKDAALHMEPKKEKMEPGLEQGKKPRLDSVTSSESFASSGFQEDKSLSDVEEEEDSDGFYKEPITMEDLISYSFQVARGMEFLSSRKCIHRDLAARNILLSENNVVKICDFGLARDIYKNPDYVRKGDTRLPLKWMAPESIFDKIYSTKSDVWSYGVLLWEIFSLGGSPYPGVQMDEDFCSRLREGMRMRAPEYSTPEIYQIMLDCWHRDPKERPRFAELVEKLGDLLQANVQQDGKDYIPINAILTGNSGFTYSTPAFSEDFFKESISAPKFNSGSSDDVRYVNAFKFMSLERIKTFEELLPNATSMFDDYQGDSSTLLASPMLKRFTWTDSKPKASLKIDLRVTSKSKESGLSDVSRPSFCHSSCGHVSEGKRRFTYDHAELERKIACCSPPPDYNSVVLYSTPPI
Angiopoietin-1 receptor, sequence (Q02763 whole entry): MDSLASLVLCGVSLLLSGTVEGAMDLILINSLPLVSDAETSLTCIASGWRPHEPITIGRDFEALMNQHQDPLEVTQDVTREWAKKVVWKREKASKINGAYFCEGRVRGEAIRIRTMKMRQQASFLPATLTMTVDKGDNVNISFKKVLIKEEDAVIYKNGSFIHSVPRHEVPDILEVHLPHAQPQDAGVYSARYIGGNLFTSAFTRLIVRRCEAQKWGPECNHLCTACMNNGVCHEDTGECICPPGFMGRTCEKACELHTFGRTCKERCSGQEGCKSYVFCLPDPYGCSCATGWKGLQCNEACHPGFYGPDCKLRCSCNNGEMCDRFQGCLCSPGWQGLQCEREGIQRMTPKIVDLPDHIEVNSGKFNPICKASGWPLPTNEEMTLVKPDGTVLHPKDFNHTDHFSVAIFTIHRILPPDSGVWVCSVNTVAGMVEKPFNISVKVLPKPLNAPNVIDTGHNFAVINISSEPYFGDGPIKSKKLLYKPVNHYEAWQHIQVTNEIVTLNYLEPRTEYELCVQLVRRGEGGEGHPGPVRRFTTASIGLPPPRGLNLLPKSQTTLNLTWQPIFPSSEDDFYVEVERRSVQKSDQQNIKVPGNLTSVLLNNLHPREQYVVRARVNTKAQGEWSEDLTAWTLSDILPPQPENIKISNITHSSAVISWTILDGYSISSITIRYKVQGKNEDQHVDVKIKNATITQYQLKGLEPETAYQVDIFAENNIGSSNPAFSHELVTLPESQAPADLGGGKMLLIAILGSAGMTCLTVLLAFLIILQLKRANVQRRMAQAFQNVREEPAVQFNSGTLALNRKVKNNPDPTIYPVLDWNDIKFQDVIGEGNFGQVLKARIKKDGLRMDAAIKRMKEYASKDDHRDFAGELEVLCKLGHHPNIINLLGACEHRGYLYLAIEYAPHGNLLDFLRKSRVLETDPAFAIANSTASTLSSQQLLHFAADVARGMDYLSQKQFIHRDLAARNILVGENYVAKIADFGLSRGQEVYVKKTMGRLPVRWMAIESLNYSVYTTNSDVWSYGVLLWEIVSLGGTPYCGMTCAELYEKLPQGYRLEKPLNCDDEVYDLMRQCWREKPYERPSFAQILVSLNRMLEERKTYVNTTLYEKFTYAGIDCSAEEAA
Hepatocyte growth factor receptor, sequence (P08581 whole entry): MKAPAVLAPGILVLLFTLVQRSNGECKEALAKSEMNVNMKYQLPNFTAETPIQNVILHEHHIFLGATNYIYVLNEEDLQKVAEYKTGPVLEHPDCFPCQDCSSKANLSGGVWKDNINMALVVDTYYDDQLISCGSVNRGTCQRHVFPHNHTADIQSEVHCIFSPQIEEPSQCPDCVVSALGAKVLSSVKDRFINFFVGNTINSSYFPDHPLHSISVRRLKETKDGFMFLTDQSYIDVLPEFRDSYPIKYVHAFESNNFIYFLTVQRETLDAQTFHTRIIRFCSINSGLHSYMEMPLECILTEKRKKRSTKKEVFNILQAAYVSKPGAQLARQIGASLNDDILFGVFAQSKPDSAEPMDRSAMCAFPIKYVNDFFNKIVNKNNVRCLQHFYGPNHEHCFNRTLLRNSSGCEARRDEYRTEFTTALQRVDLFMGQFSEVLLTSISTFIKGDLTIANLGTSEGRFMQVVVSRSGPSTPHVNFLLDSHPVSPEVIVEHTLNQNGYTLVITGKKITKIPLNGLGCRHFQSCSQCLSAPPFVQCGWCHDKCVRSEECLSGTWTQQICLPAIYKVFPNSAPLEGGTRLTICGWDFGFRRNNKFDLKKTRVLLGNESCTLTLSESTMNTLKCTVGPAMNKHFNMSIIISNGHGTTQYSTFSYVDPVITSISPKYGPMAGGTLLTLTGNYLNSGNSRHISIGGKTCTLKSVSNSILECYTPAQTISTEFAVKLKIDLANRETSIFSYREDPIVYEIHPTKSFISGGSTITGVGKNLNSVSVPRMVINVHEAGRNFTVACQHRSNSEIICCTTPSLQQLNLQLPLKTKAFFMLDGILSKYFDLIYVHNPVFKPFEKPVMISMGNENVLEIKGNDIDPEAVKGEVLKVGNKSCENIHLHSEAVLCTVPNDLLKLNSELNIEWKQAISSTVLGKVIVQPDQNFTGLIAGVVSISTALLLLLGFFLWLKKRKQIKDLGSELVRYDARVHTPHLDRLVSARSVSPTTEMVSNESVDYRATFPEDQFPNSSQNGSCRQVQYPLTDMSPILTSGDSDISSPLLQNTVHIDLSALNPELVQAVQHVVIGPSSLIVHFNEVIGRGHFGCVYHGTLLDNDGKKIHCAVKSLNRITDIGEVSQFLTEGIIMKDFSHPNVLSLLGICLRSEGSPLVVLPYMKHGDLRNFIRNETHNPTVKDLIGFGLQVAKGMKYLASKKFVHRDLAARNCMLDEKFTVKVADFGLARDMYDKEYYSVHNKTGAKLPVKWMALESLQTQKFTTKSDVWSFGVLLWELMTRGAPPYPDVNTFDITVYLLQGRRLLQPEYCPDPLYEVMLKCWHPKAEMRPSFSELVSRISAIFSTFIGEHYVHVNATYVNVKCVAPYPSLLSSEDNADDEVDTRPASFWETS
Tyrosine-protein kinase Lyn, sequence (P07948 whole entry): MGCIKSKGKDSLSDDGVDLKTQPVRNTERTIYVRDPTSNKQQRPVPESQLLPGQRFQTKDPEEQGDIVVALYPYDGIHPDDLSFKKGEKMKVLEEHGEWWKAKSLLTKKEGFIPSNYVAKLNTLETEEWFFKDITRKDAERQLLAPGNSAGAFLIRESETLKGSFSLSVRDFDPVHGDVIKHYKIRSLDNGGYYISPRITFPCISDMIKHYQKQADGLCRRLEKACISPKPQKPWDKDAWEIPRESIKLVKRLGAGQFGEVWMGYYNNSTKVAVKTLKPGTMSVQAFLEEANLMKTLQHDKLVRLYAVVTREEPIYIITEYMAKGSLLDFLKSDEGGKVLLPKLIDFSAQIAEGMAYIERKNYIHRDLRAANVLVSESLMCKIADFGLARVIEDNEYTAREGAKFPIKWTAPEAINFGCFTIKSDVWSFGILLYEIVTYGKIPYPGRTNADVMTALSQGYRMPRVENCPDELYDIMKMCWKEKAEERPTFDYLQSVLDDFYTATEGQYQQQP

With COc1cc2nccc(Oc3ccc4c(C(N)=O)cccc4c3)c2cc1OC as the compound, how does the half-life [1] read?
The half-life was 336 min.

What about the clearance [2] of the same compound?
The clearance was 42.4 mL/min/kg.

And the bioavailability [3]?
The bioavailability was 39%.

What about the Cmax [4] of the same compound?
Its Cmax is 464 ng/mL.

What about the Tmax [5] of the same compound?
Its Tmax is 45 min.

What about the AUC(0-t) at 24 h [6] of the same compound?
The AUC(0-t) at 24 h was 3650 ng·h/mL.

What about the clearance [7] of the same compound?
The clearance was 1.72 mL/min/kg.

What about the Vd [8] of the same compound?
Its Vd is 1.86 L/kg.

What about the Cmax [9] of the same compound?
The Cmax was 1050 ng/mL.

And the Tmax [10]?
The Tmax was 49.8 min.

What about the Vd [11] of the same compound?
The Vd was 6.82 L/kg.

And the bioavailability [12]?
The bioavailability was 51%.

And the inhibition in vivo at 10 mg/kg [13]?
Its inhibition in vivo at 10 mg/kg is 85%.

And the Selectivity ratio [14]?
The Selectivity ratio was greater than 100.

What about the microsomal CLint at 1 µM [15] of the same compound?
Its microsomal CLint at 1 µM is 32 µL/min/mg.

What about the clearance [16] of the same compound?
The clearance was 3.73 mL/min/kg.

And the Stability [17]?
The Stability was 14 pmol/mg/h.

What about the Stability [18] of the same compound?
Its Stability is 3.2 pmol/mg/h.

What about the Vd [19] of the same compound?
The Vd was 1.06 L/kg.

And the AUC(0-inf) [20]?
Its AUC(0-inf) is 8450 ng·h/mL.

What about the bioavailability [21] of the same compound?
The bioavailability was 96%.

And the Activity [22]?
Its Activity is “Active”.

What about the pIC50 [23] of the same compound?
The pIC50 was 7.06.

And the ED50 [24]?
The ED50 was 0.04 mg/kg.

And the AUC [25]?
Its AUC is 0.48 µM·h.

What about the Cmax [26] of the same compound?
The Cmax was 50 nM.

What about the Stability [27] of the same compound?
The Stability was 36 pmol/mg/h.

And the Stability [28]?
Its Stability is 3.2 pmol/mg/h.

What about the pIC50 [29] of the same compound?
The pIC50 was 4.60.

And the pIC50 [30]?
The pIC50 was 5.16.

And the pIC50 [31]?
The pIC50 was 6.66.

What about the pIC50 [32] of the same compound?
The pIC50 was 6.64.

And the inhibition in vivo at 60 mg/kg [33]?
Its inhibition in vivo at 60 mg/kg is 88%.
